Measurements of several laboratories.
Compare with care: the assays were run in different laboratories.
Mode: inhibitor
MAL12: Alpha-glucosidase MAL12 (MAL12, Saccharomyces cerevisiae S288c, UniProt P53341)
SLC22A6: Solute carrier family 22 member 6 (SLC22A6, Homo sapiens, UniProt Q4U2R8)
SQLE: Squalene monooxygenase (SQLE, Homo sapiens, UniProt Q14534)
FABP1: Fatty acid-binding protein, liver (FABP1, Homo sapiens, UniProt P07148)

target	assay	test system	conditions	IC50 [µM]	Structure (SMILES)
MAL12	enzyme activity, absorbance		pH 6.9	1.1	C[C@H]1CN(C(=O)Nc2ccc(C(F)(F)F)cc2)CCN1c1ccnc(Nc2ccc(Cl)cc2)n1
SLC22A6	transporter uptake, radiometric	HEK293		> 1	CC(C)NC(=O)COc1cccc(-c2nc(Nc3ccc4[nH]ncc4c3)c3ccccc3n2)c1
Focal adhesion kinase 1 (PTK2, Homo sapiens, UniProt Q05397)	enzyme activity, ELISA			17.1	NS(=O)(=O)c1ccc(-n2nc(C(=O)NN=Cc3ccc(O)cc3)cc2-c2ccccc2)cc1
Tyrosine-protein phosphatase non-receptor type 1 (PTPN1, Homo sapiens, UniProt P18031)	enzyme activity			10.9	CC[N+](CC)(CC)Cc1ccccc1.CC[N+](CC)(CC)Cc1ccccc1.[Br][Co-2]([Br])([Br])[Br]
Coagulation factor IX (F9, Homo sapiens, UniProt P00740)	enzyme activity			0.086	N=C(N)c1ccc2cc(OC(=O)c3ccc(N=C(N)N)cc3)ccc2c1
Solute carrier family 22 member 6 (SLC22A6, Homo sapiens, UniProt Q4U2R8, N439A)	transporter uptake, fluorescence			225	Nc1ccn(C[C@@H](CO)OCP(=O)(O)O)c(=O)n1
SQLE	enzyme activity, radiometric			2.5	O=C(O)[C@H]1O[C@@H](Oc2cc3oc(-c4ccccc4)cc(=O)c3c(O)c2O)[C@H](O)[C@@H](O)[C@@H]1O
MAL12	enzyme activity, absorbance			108	CC1(C)CC(=O)C2=C(C1)n1c(=O)c3ccccc3c(=O)n1C2c1cn(-c2ccccc2)nc1-c1ccc(O)cc1 (centres unmarked)
FABP1	cell-free assay, fluorescence		pH 7.4	9.6	Cc1cc(/C=C2\Oc3cc(OCCC(C)C)ccc3C2=O)cc(C)c1OC(C)(C)C(=O)O
MAL12	enzyme activity, absorbance			494	CC(=O)C1=C(C)n2c(=O)c3ccccc3c(=O)n2C1c1cn(-c2ccccc2)nc1-c1ccc(O)cc1 (centres unmarked)
SQLE	enzyme activity, radiometric			4.47	O=c1cc(-c2ccccc2)oc2cc(O)cc(O)c12
MAL12	enzyme activity, absorbance			15.4	CC(=O)C1=C(C)n2c(=O)c3ccccc3c(=O)n2C1c1cn(-c2ccccc2)nc1-c1ccccc1 (centres unmarked)
FABP1	cell-free assay, fluorescence		pH 7.4	7.7	CCCOc1ccc2c(c1)O/C(=C\c1ccc(OC(C)(C)C(=O)O)c(Cl)c1)C2=O
MAL12	enzyme activity, absorbance		pH 6.9	23.4	COc1ccc(NC(=O)N2CCN(c3ccnc(Nc4ccc(Cl)cc4)n3)[C@H](C)C2)cc1
FABP1	cell-free assay, fluorescence		pH 7.4	9.2	CCCOc1ccc2c(c1)O/C(=C\c1ccc(OC(C)(C)C(=O)O)c(F)c1)C2=O
SLC22A6	transporter uptake, fluorescence			2.4	COc1ccc(Cl)cc1C(=O)NCCc1ccc(S(=O)(=O)NC(=O)NC2CCCCC2)cc1
FABP1	cell-free assay, fluorescence		pH 7.4	8.6	CCOc1ccc2c(c1)O/C(=C\c1cc(C)c(OC(C)(C)C(=O)O)c(C)c1)C2=O
MAL12	enzyme activity, absorbance		pH 6.9	2.41	CC1CN(C(=O)Nc2ccc(Cl)c(Cl)c2)CCN1c1ccnc(Nc2ccc(Cl)cc2)n1 (centres unmarked)
Amine oxidase [flavin-containing] A (MAOA, Homo sapiens, UniProt P21397)	enzyme activity			> 30	NC/C(=C\F)COc1cccc(Cn2c(=S)[nH]c(=O)c3[nH]cnc32)c1
SQLE	enzyme activity, absorbance		pH 7.4, with preincubation	10	CC(CN1CCN(CCOCCO)CC1)CN1c2ccccc2Sc2ccccc21 (centres unmarked)
MAL12	enzyme activity, absorbance		pH 6.9	7.78	Cc1ccc(NC(=O)N2CCN(c3ccnc(Nc4ccc(Cl)cc4)n3)[C@H](C)C2)cc1
SQLE	enzyme activity, absorbance		pH 7.4, with preincubation	1.55	N#Cc1ccc2c(c1)N(CCCN1CCC(O)CC1)c1ccccc1S2
FABP1	cell-free assay, fluorescence		pH 7.4	4.8	Cc1cc(/C=C2\Oc3cc(OCC(C)C)ccc3C2=O)cc(C)c1OC(C)(C)C(=O)O
MAL12	enzyme activity, absorbance		pH 6.9	4.21	C[C@H]1CN(C(=O)Nc2ccc(C(F)(F)F)cc2)CCN1c1ccnc(Nc2ccccc2Cl)n1
FABP1	cell-free assay, fluorescence		pH 7.4	14.6	CCCOc1ccc2c(c1)O/C(=C\c1ccc(OCC(=O)O)cc1)C2=O
MAL12	enzyme activity, absorbance		pH 6.9	1.59	C[C@H]1CN(C(=O)Nc2ccc(C(F)(F)F)cc2)CCN1c1ccnc(Nc2ccc(Br)cc2)n1
FABP1	cell-free assay, fluorescence		pH 7.4	5.8	CCCOc1ccc2c(c1)O/C(=C\c1ccc(OC(C)(C)C(=O)O)c(C)c1)C2=O
MAL12	enzyme activity, absorbance		pH 6.9	0.44	C[C@H]1CN(C(=O)Nc2ccc(C(F)(F)F)cc2)CCN1c1ccnc(Nc2ccc(Cl)c(O)c2)n1
SQLE	enzyme activity, radiometric			1.88	COc1cc(C2Oc3cc([C@H]4Oc5cc(O)cc(O)c5C(=O)[C@@H]4O)ccc3OC2CO)ccc1O (some centres unmarked)
